The results in this text go back to ChEMBL document CHEMBL4266005, “Discovery of a Biologically Active Bromodomain Inhibitor by Target-Directed Dynamic Combinatorial Chemistry” (ACS Med Chem Lett, 2018).

Data set [1] has as its system Trypanosoma cruzi. In words: Binding affinity to recombinant Trypanosoma cruzi His/haemaglutinin-tagged BDF3 expressed in Escherichia coli BL21 assessed as compound amplification factor at 75 uM by LC-MS based dynamic combinatorial chemistry analysis. In short, it runs like this:
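A dynamic acylhydrazone library was built from six aldehydes and four acylhydrazides (75 μM each) in 100 mM ammonium acetate, pH 6.5, with 3.75 mM aniline. It reached constant composition by about 10 h and was run with or without 100 μM recombinant TcBDF3. Amplification factor is the LC–MS peak area with template divided by the area without template.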

The test system of data set [2] is Trypanosoma cruzi. In words: Antitrypanosomal activity against Trypanosoma cruzi Dm28c amastigotes infected in African green monkey Vero cells after 48 hrs by CPRG/Nonidet reagent based beta-galactosidase reporter gene assay. The class given is functional, organism-based. In short, it runs like this:
(§1)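 β-Galactosidase-expressing parasites were exposed to 0–200 μM of compound. Growth inhibition was read from β-galactosidase activity, and IC50 was obtained by nonlinear regression of activity against concentration.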
On the technique in general: A reporter such as luciferase makes a cellular process visible.

Data set [3] deals with Trypanosoma cruzi. Briefly: Antitrypanosomal activity against Trypanosoma cruzi Dm28c trypomastigotes infected in African green monkey Vero cells after 24 hrs by CPRG/Nonidet reagent based beta-galactosidase reporter gene assay. Format: functional, organism-based. Summed up:
as §1

For data set [4], the system named is Vero. In words: Cytotoxicity against African green monkey Vero cells after 72 hrs by MTT assay. Format: cell-based. The settings on record: Chlorocebus sabaeus.
Data set [5] concerns Trypanosoma cruzi. Briefly: Antitrypanosomal activity against Trypanosoma cruzi Dm28c epimastigotes infected in African green monkey Vero cells after 72 hrs by CPRG/Nonidet reagent based beta-galactosidase reporter gene assay. Format: functional, organism-based. In short, it runs like this: as §1
The test system of data set [6] is Trypanosoma cruzi. Briefly: Binding affinity to recombinant Trypanosoma cruzi His/haemaglutinin-tagged BDF3 expressed in Escherichia coli BL21 at 100 uM by fluorescence spectra analysis. Summed up: (§2)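 Intrinsic tryptophan (W117) fluorescence spectra were recorded for 10 μM recombinant TcBDF3 in 100 mM ammonium acetate, pH 6.5, alone and with increasing ligand; building blocks were tested at 100 μM. Quenching was analyzed by Stern–Volmer, modified Stern–Volmer and double-logarithmic plots, and Kd came from the double-logarithmic plot.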

For data set [7], the system named is Trypanosoma cruzi. Briefly: Binding affinity to recombinant Trypanosoma cruzi His/haemaglutinin-tagged BDF3 Y123A/L130A double mutant expressed in Escherichia coli BL21 by fluorescence spectra analysis. In short, it runs like this:
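Intrinsic tryptophan fluorescence of 10 μM recombinant protein in 100 mM ammonium acetate, pH 6.5, measured with and without the hydrazone dynamic library. Maximum emission was normalized and compared.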

Data set [8] relates to Trypanosoma cruzi. Briefly: Binding affinity to recombinant Trypanosoma cruzi His/haemaglutinin-tagged BDF3 Y123A/L130A double mutant expressed in Escherichia coli BL21 by LC-MS based dynamic combinatorial chemistry analysis. In short, it runs like this:
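Dynamic library of six aldehydes and four acylhydrazides (75 μM each) in 100 mM ammonium acetate, pH 6.5, with 3.75 mM aniline, equilibrated about 10 h, with and without 100 μM recombinant protein. Read-out: LC–MS peak areas. Amplification factor = peak area in templated library ÷ peak area in untemplated library.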

A short description of data set [9]: (§3) Binding affinity to recombinant Trypanosoma cruzi His/haemaglutinin-tagged BDF3 expressed in Escherichia coli BL21 by fluorescence spectra analysis. In short, it runs like this:
as §2

Data set [10] can be described thus: Selectivity index, ratio of IC50 for African green monkey Vero cells to IC50 for Trypanosoma cruzi Dm28c epimastigotes infected in African green monkey Vero cells. The class given is toxicity. Conditions: read-out: Ratio IC50. Summed up: (§4)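 Selectivity index is the Vero cell toxicity IC50 divided by the IC50 against the relevant extracellular or intracellular parasite form.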

For data set [11], the system named is Trypanosoma cruzi. Briefly: Binding affinity to recombinant Trypanosoma cruzi His/haemaglutinin-tagged BDF3 Y123A/L130A double mutant expressed in Escherichia coli BL21 assessed as change in melting temperature at 10 uM by SYPRO orange based thermal shift assay.
Data set [12] is described as follows: Selectivity index, ratio of IC50 for African green monkey Vero cells to IC50 for Trypanosoma cruzi Dm28c amastigotes infected in African green monkey Vero cells. The class given is toxicity. Conditions: read-out: Ratio IC50. Summed up:
as §4

Data set [13] deals with Trypanosoma cruzi. Briefly: Binding affinity to recombinant Trypanosoma cruzi His/haemaglutinin-tagged BDF3 expressed in Escherichia coli BL21 assessed as change in melting temperature at 10 uM by SYPRO orange based thermal shift assay.
Data set [14] can be described thus: Selectivity index, ratio of IC50 for African green monkey Vero cells to IC50 for Trypanosoma cruzi Dm28c trypomastigotes infected in African green monkey Vero cells. The class given is toxicity. Conditions: read-out: Ratio IC50. Summed up: as §4
Data set [15] has as its system Trypanosoma cruzi. The description is as §3. In short, it runs like this:
as §2

Data set [16] has as its system Trypanosoma cruzi. Briefly: Binding affinity to recombinant Trypanosoma cruzi His/haemaglutinin-tagged BDF3 expressed in Escherichia coli BL21 assessed as change in melting temperature by SYPRO orange based thermal shift assay.
Data set [17] concerns Trypanosoma cruzi. Briefly: Antitrypanosomal activity against Trypanosoma cruzi Dm28c […] infected in African green monkey Vero cells at 25 uM after 48 hrs by CPRG/Nonidet reagent based beta-galactosidase reporter gene assay. Format: functional, organism-based.

The source made the active and inactive calls. No cut-off for these calls is given here.

As to `O=C(N/N=C/c1ccc(CO)o1)c1ccncc1`, the fold change (FC) in data set [1] was under 1.
The same measure, in the same setting: in the case of `COc1cc(/C=N/NC(=O)c2ccccc2)cc(OC)c1OC` it was under 1.
In the case of `O=C(N/N=C/[C@H](O)[C@H](O)[C@H](O)[C@@H](O)CO)c1ccco1`, the fold change (FC) in data set [1] was under 1.
`O=C(N/N=C/CCC/C=N/NC(=O)c1cccs1)c1ccccc1`: the fold change (FC) in data set [1] is under 1.
For `O=C(N/N=C/CCC/C=N/NC(=O)c1ccncc1)c1ccncc1`, the fold change (FC) in data set [1] is under 1.
For `O=C(O)c1ccc(/C=N/NC(=O)c2ccco2)cc1`, in data set [1], the fold change (FC) was under 1.
In the case of `O=C(N/N=C/CCC/C=N/NC(=O)c1cccs1)c1ccco1`, in data set [1], the fold change (FC) was under 1.
As for `O=C(N/N=C/[C@H](O)[C@H](O)[C@H](O)[C@@H](O)CO)c1cccs1`, the fold change (FC) in data set [1] was under 1.
Regarding `COc1cc(/C=N/NC(=O)c2ccco2)cc(OC)c1OC`, in data set [1], the fold change (FC) is under 1.
For the compound `O=C(Cn1ccnc1[N+](=O)[O-])NCc1ccccc1` [BENZNIDAZOLE], the IC50 (as a rule, the concentration needed to halve the response being measured) in data set [2] amounted to 3.92 µM; in [3] it was 27.1 µM; in data set [4], 30.2 µM; in [5] it was 18.2 µM.
With `O=C(N/N=C/CCC/C=N/NC(=O)c1cccs1)c1cccs1`, in data set [1], the fold change (FC) was in the range of 1.5 to 2.
On the same count and under the same terms, as for `COc1cc(/C=N/NC(=O)c2ccncc2)ccc1O`, the figure is under 1.
Consider `COc1cc(C=O)ccc1O`, for which the outcome in data set [6] was inactive.
As to `O=C(O)c1ccc(/C=N/NC(=O)c2ccncc2)cc1`, the fold change (FC) in data set [1] is under 1.
For the compound `O=C(N/N=C/c1ccc(CO)o1)c1ccccc1`, the fold change (FC) in [1] was under 1.
On the same count and under the same terms, as for `O=C(N/N=C/CCC/C=N/NC(=O)c1ccco1)c1ccncc1`, the figure is under 1.
Consider `O=C(N/N=C/CCC/C=N/NC(=O)c1ccncc1)c1ccccc1`, for which the fold change (FC) in [1] is under 1.
Turning to `COc1cc(/C=N/NC(=O)c2cccs2)ccc1O`, the IC50 in data set [2] was 13.1 µM; in data set [3], 17.8 µM; in data set [4], over 200 µM; in [5], 23 µM. Moreover, the result in data set [7] and in [8] was inactive. Further, the dissociation constant Kd (commonly the free concentration of one partner at which half of the binding sites on the other are occupied at equilibrium, for simple one-to-one binding) in data set [9] is 1.7 µM. The fold change (FC) in [1] was found to be 2.4. In addition, the selectivity ratio in [10] is over 9; in [12], over 15; in [14], over 11. Moreover, the ΔTm (usually the change in melting temperature against a reference sample) came to 0.4 °C in [11] and 3.43 °C in [13].
Regarding `O=C(N/N=C/CCC/C=N/NC(=O)c1ccccc1)c1ccccc1`, in data set [1], the fold change (FC) was under 1.
On to `O=C(N/N=C/[C@H](O)[C@H](O)[C@H](O)[C@@H](O)CO)c1ccncc1`, for which the fold change (FC) in data set [1] is 1.5 to 2.
Regarding `O=C(N/N=C/CCC/C=N/NC(=O)c1ccco1)c1ccco1`, in [1], the fold change (FC) was under 1.
As for `O=C(N/N=C/CCC/C=N/NC(=O)c1cccs1)c1ccncc1`, the fold change (FC) in [1] is under 1.
As for `COc1cc(/C=N/NC(=O)c2ccncc2)cc(OC)c1OC`, in data set [1], the fold change (FC) was under 1.
With `COc1cc(/C=N/NC(=O)c2ccccc2)ccc1O`, the fold change (FC) in data set [1] lay in the range of 1.5 to 2.
On to `O=C(N/N=C/[C@H](O)[C@H](O)[C@H](O)[C@@H](O)CO)c1ccccc1`, for which, in data set [1], the fold change (FC) lay within 1.5 to 2.
`O=C(N/N=C/CCC/C=N/NC(=O)c1ccco1)c1ccccc1`: the fold change (FC) in [1] is under 1.
For the compound `O=C(N/N=C/c1ccc(CO)o1)c1cccs1`, the fold change (FC) in data set [1] is under 1.
As to `O=C(N/N=C/c1ccc(CO)o1)c1ccco1`, the fold change (FC) in [1] is under 1.
Take `O=C(O)c1ccc(/C=N/NC(=O)c2ccccc2)cc1`: the fold change (FC) in data set [1] was under 1.
As for `CC1CS(=O)(=O)CCN1/N=C/c1ccc([N+](=O)[O-])o1` (stereo not drawn) [NIFURTIMOX], the IC50 in [2] amounted to 3 µM; in data set [3], 7 µM; in data set [4], 115 µM; in data set [5] it was 8 µM. Further, the values for the selectivity ratio in [10], in [12] and in [14] were 14, 38 and 16, respectively.
Consider `O=C(O)c1ccc(/C=N/NC(=O)c2cccs2)cc1`, for which the fold change (FC) in [1] is under 1.
With `COc1cc(/C=N/NC(=O)c2ccco2)ccc1O`, the fold change (FC) in data set [1] fell in the range of 1.5 to 2.
For `COc1cc(/C=N/NC(=O)c2cccs2)cc(OC)c1OC`, the result in data set [15], in [16] and in [17] was Active. In [1], the fold change (FC) came out at 1.2.
For `NNC(=O)c1cccs1`, the outcome in data set [6] was inactive.
